The test system of experiment [1] is K562 cells. As to the kind of experiment: Cell cycle analysis by flow cytometry. The note with it: for Cell cycle percentage G0/G1 / Cell cycle percentage G2/M / Cell cycle percentage S: K562 cells treated at the IC50, calculated using living cells, mean ± SE; for Effect on cell cycle distribution (in words): K562 cells, each compound at the IC50 value. Format: cell-based, human. An outline of the steps: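 K562 cells grown in RPMI 1640 with 10% FCS, 2 mM L-glutamine, penicillin (100 U/ml) and streptomycin (100 μg/ml) at 37 °C under 5% CO2, then exposed to test compound. Cells washed once in ice-cold PBS and resuspended at 1×10^6/mL in hypotonic propidium iodide (50 μg/mL, 0.1% sodium citrate, 0.03% NP-40) for 30 min. Single-parameter flow cytometry DNA histograms; phase percentages from living cells; hypodiploid peak scored as apoptotic.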

Experiment [2] has as its system tubulin. The experiment in a line: Inhibition of [3H]colchicine binding to tubulin. The note with it: for Colchicine binding % ±SD (inhibition of [3H]colchicine binding): tubulin, colchicine and tested compound at 1, 5 and 1 μM. An outline of the steps:
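Purified tubulin incubated with [3H]colchicine and test compound for 10 min at 37 °C. Read-out is percent inhibition of radiolabelled colchicine binding. Combretastatin A-4 served as reference at 1 μM.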

The test system of experiment [3] is human chronic myelogenous K562 leukemia cells. The experiment in a line: Cell proliferation analysis, K562 cells. Format: cell-based. As to conditions: Homo sapiens. The procedure, abridged:
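K562 cells grown in RPMI 1640 with 10% FCS, 2 mM L-glutamine, […] and penicillin/streptomycin at 37°C, 5% CO2. DMSO stocks (1 mg/mL) diluted in medium. Cells (1×10^4/well) exposed to increasing concentrations for 24 h at 37°C, then counted electronically. IC50 is 50% growth inhibition vs untreated controls. Duplicate cultures per concentration, repeated experiments, mean ± SE.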

Where [4] appears, read: K562, 24 h, read-out: IC50 K562.
The mark [5] stands for this setting: K562, read-out: IC50 (nM) in Table 3.

Like-named read-outs stand apart in the source and are kept apart here.

In general, IC50 refers to the point on the concentration scale where inhibition reaches its midpoint. On to `COc1ccc2c(NC(C)=O)c(C(=O)c3cc(OC)c(OC)c(OC)c3)oc2c1` [Compound 3i, N-[6-Methoxy-2-(3,4,5-trimethoxybenzoyl)-1-benzofuran-3-yl]acetamide], for which, in experiment [1], the “Cell cycle percentage G0/G1” value is on record as 27±5%, the “Cell cycle percentage G2/M” value is recorded as 37±6% and the “Cell cycle percentage S” value was 36±8%. The “Colchicine binding % ±SD (inhibition of [3H]colchicine binding)” value in experiment [2] was found to be 51±7%. Further, the IC50 in experiment [3] (setting [4]) turned out to be 27 ± 10 nM. In addition, in experiment [3] (setting [5]), the IC50 amounted to 85 nM.
As for `COc1ccc2c(NC(=O)CCl)c(C(=O)c3cc(OC)c(OC)c(OC)c3)oc2c1` [Compound 3j, 2-Chloro-N-[6-methoxy-2-(3,4,5-trimethoxybenzoyl)-1-benzofuran-3-yl]acetamide], in experiment [1], the “Cell cycle percentage G0/G1” value is recorded as 23±4%, the “Cell cycle percentage G2/M” value is recorded as 33±5%, the “Cell cycle percentage S” value is given as 44±7% and the “Effect on cell cycle distribution (in words)” value was “caused cells to accumulate in late S phase”. Further, the “Colchicine binding % ±SD (inhibition of [3H]colchicine binding)” value in experiment [2] turned out to be 47±5%. In experiment [3] (setting [4]), the IC50 was 30 ± 20 nM. The half-inhibitory concentration (IC50) in experiment [3] (setting [5]) stood at 400 nM.
For `COc1ccc2c(NC(=O)CBr)c(C(=O)c3cc(OC)c(OC)c(OC)c3)oc2c1` [Compound 3k, 2-Bromo-N-[6-methoxy-2-(3,4,5-trimethoxybenzoyl)-1-benzofuran-3-yl]acetamide], in experiment [1], the “Cell cycle percentage G0/G1” value is 6±1%, the “Cell cycle percentage G2/M” value is 67±8% and the “Cell cycle percentage S” value is listed as 27±4%. In experiment [2], the “Colchicine binding % ±SD (inhibition of [3H]colchicine binding)” value is 49±2%. In addition, the IC50 in experiment [3] (setting [4]) turned out to be 180 ± 30 nM. Further, the IC50 in experiment [3] (setting [5]) came to 212 nM.
`COc1ccc2c(NC(=O)CI)c(C(=O)c3cc(OC)c(OC)c(OC)c3)oc2c1` [Compound 3l, 2-Iodo-N-[6-methoxy-2-(3,4,5-trimethoxybenzoyl)-1-benzofuran-3-yl]acetamide]: in experiment [1], the “Cell cycle percentage G0/G1” value was 23±3%, the “Cell cycle percentage G2/M” value is listed as 21±3%, the “Cell cycle percentage S” value was 56±4% and the “Effect on cell cycle distribution (in words)” value is listed as “caused an increase in the percentage of cells in S phase”. For the same molecule, the “Colchicine binding % ±SD (inhibition of [3H]colchicine binding)” value in experiment [2] was found to be 54±1%. Moreover, the IC50 in experiment [3] (setting [4]) is 64 ± 20 nM. The IC50 in experiment [3] (setting [5]) amounted to 115 nM.
For `COc1ccc(/C=C\c2cc(OC)c(OC)c(OC)c2)cc1O` [combretastatin A-4, reference compound], the “Inhibition of colchicine binding” value in experiment [2] (combretastatin A-4 at 1 μM, generally observed) is on record as 85–90%.

Values taken from PMC2911241 (Letters in drug design & discovery, 2010).
